Calls of active or inactive are those of the source. The rule behind the calls is not given here.

The target of experiment [1] is T1, Chromodomain Y-like protein (Homo sapiens) (UniProt Q9Y232).
T1 sequence (whole entry): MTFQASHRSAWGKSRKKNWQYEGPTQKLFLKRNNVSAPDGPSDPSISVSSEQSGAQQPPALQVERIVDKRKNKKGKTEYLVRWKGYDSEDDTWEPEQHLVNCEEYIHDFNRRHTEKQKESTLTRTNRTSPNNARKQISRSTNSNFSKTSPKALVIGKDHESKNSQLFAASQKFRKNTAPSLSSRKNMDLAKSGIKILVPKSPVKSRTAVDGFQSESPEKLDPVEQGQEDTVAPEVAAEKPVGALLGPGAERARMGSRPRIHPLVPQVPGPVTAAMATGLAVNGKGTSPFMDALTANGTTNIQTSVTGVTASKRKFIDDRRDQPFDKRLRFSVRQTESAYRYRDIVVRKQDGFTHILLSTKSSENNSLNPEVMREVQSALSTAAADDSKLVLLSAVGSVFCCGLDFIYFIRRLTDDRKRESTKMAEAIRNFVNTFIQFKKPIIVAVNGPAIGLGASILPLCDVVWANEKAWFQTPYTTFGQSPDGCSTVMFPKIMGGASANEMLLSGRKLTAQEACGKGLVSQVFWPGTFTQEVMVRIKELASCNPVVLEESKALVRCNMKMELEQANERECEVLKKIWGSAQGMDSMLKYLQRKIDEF
Put plainly: Inhibition of CDYL in human SH-SY5Y cells assessed as increase in BDNF mRNA expression incubated for 24 hrs by RT-qPCR analysis. In kind it is cell-based. A digest of the protocol:
(§1)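 SH-SY5Y or HEK-293T cells grown in DMEM with 10% FBS and treated with compound for 24 h. mRNA quantified by SYBR green RT-qPCR after DNase treatment, 2^-ΔΔCt method with GAPDH as reference, relative to DMSO. Mean ± S.E.M. of triplicate experiments, Student's t-test.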

In experiment [2] the target is T1, Chromodomain Y-like protein (Homo sapiens). Put plainly: Inhibition of CDYL in human SH-SY5Y cells assessed as increase in VGF mRNA expression incubated for 24 hrs by RT-qPCR analysis. The class given is cell-based. In short, it runs like this:
as §1
On the technique in general: Real-time PCR tracks product formation cycle by cycle.

For experiment [3] the target is unchanged. The experiment is described as follows: Inhibition of CDYL in human HEK293T cells assessed as increase in BDNF mRNA expression at 50 to 200 uM incubated for 24 hrs by RT-qPCR analysis. The class given is cell-based. A digest of the protocol:
as §1

For experiment [4] the target is unchanged. The experiment is described as follows: Inhibition of CDYL in human HEK293T cells assessed as increase in VGF mRNA expression at 50 to 200 uM incubated for 24 hrs by RT-qPCR analysis. In kind it is cell-based. In short, it runs like this:
as §1

For experiment [5] the target is unchanged. Put plainly: Inhibition of CDYL in human SH-SY5Y cells assessed as decrease in enrichment of CDYL at MYT1 promoter site at 150 uM incubated for 24 hrs by ChIP-qPCR analysis. In kind it is cell-based. In short, it runs like this: (§2)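 About 1×10^7 SH-SY5Y cells given 150 µM compound or DMSO for 24 h, fixed in 1% formaldehyde for 10 min. Chromatin immunoprecipitated overnight-style (12 h, 4 °C) with CDYL or H3K27me3 antibody, captured on Protein A/G beads, washed, decrosslinked at 65 °C. Promoter DNA quantified by qPCR, mean ± S.E.M. of triplicate experiments, Student's t-test.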

Experiment [6] shares this target. The experiment is described as follows: Binding affinity to CDYL in human SH-SY5Y cells assessed as increase in protein thermal stability at 150 uM incubated for 10 mins at room temperature followed by exposure to 40 to 67 degC for 4 mins followed by cooling for 3 mins at room temperature by CETSA. In kind it is cell-based. A digest of the protocol: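 SH-SY5Y cells freeze-thawed three times in liquid nitrogen, lysate diluted with PBS, given 150 µM compound or DMSO for 10 min at room temperature. Aliquots heated at 40–67 °C for 4 min, cooled 3 min, spun at 13,000 g for 10 min at 4 °C. CDYL in the supernatant read by SDS-PAGE and Western blot, bands quantified by densitometry.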

For experiment [7] the target is unchanged. The experiment is described as follows: Inhibition of CDYL in human SH-SY5Y cells assessed as decrease in enrichment of CDYL at BDNF promoter site at 150 uM incubated for 24 hrs by ChIP-qPCR analysis. The class given is cell-based. In short, it runs like this:
as §2

The target is the same in experiment [8]. Put plainly: Inhibition of CDYL in human SH-SY5Y cells assessed as decrease in enrichment of CDYL at VGF promoter site at 150 uM incubated for 24 hrs by ChIP-qPCR analysis. In kind it is cell-based. In short, it runs like this:
as §2

Experiment [9] relates to SH-SY5Y. Put plainly: Effect on CDYL recruitment onto HOXA3 promoter site in human SH-SY5Y cells at 150 uM incubated for 24 hrs by ChIP-qPCR analysis. The class given is functional, cell-based. In short, it runs like this:
as §2

For experiment [10], the target named is T1, Chromodomain Y-like protein (Homo sapiens). Put plainly: Inhibition of CDYL in human SH-SY5Y cells assessed as decrease in enrichment of H3K27me3 at VGF promoter site at 150 uM incubated for 24 hrs by ChIP-qPCR analysis. The class given is cell-based. In short, it runs like this:
as §2

In experiment [11] the test system is SH-SY5Y. Put plainly: Effect on enrichment of H3K27me3 at HOXA3 promoter site in human SH-SY5Y cells at 150 uM incubated for 24 hrs by ChIP-qPCR analysis. In kind it is functional, cell-based. In short, it runs like this:
as §2

The target in experiment [12] is T2, Chromodomain Y-like protein (Mus musculus) (UniProt Q9WTK2).
T2 sequence (whole entry): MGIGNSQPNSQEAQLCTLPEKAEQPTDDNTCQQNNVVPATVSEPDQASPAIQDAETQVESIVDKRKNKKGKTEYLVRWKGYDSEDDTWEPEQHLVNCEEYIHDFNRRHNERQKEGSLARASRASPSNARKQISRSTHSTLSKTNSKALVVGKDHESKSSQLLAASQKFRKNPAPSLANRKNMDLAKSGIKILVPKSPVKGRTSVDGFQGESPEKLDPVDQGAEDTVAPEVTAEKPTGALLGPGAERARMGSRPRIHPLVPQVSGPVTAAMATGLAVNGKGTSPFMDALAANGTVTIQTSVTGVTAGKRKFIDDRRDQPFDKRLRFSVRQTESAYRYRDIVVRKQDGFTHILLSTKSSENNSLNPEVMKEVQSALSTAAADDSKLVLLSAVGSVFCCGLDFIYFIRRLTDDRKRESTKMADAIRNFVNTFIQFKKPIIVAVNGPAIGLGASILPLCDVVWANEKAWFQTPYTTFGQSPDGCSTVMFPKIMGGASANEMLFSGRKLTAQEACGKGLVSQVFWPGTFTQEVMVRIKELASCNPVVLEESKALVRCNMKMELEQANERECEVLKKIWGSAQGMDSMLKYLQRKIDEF
Put plainly: Inhibition of CDYL in C57BL/6 mouse cortical neurons as increase in VGF mRNA expression at 150 uM incubated for 24 hrs by RT-qPCR analysis. In short, it runs like this:
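Mouse cortical or hippocampal neurons, dissociated with trypsin and kept in Neurobasal/B27, treated with 150 µM compound for 24 h. mRNA measured by SYBR green RT-qPCR with the 2^-ΔΔCt method, GAPDH as reference, relative to DMSO. Mean ± S.E.M. of triplicate experiments, Student's t-test.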

The target in experiment [13] is T1, Chromodomain Y-like protein (Homo sapiens). The experiment is described as follows: Binding affinity to CDYL in human SH-SY5Y cells assessed as reduction in protein degradation incubated for 4 mins at 55 degC for 4 mins by CETSA. The class given is cell-based. A digest of the protocol: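 Lysates of SH-SY5Y cells, freeze-thawed three times, incubated with compound at 0–500 µM at 55 °C for 4 min. Supernatant isolated by centrifugation and CDYL read by immunoblot with densitometry.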

Regarding `O=C(Cn1c(=O)oc2ccccc21)N1CCC(N2CCCC2)CC1`, the Activity entry in [1] and in experiment [2] was “Dose-dependent effect” in each case. The result in experiment [3], in experiment [4], in [6] and in [12] was Active. The inhibition entry in [5], in experiment [7], in experiment [8] and in experiment [10] was “Active” each time. For the same compound, the result in the experiment with SH-SY5Y [9] and in the experiment on SH-SY5Y [11] was inactive. In [13], the inhibition result was “Dose-dependent effect”.

These data come from ChEMBL document CHEMBL4359913, “Identification and characterization of benzo[d]oxazol-2(3H)-one derivatives as the first potent and selective small-molecule inhibitors of chromodomain protein CDYL” (Eur J Med Chem, 2019).
